In the library only some 1.2% were active in any assay of this set; here they are far more common.
CAL PDZ FP-1: CAL PDZ peptide-binding inhibitors, primary screen, biochemical, fluorescence polarization, Cer-tagged CAL PDZ, HTS; purified CAL PDZ, TMR-peptide fluorescence polarization, 1 h; inhibition, % at 20 µM; 330,000 compounds, 0.02% hits; AID 504414, 2011;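 active means highest replicate inhibition of at least 40%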
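material = purified tagged CAL PDZ domain construct (CerCALP) | buffer or medium = sodium phosphate/NaCl buffer pH 7.4 with TCEP, IgG, Thesit | reagent = TMR-labelled reporter peptide T*-PRC34 bound in PDZ groove | incubation = 1 h room-temperature incubation prior to read | measured by = fluorescence polarization (mP) | evaluation = percent inhibition from loss of millipolarization | control set = unlabelled peptide and DMSO controls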
CAL PDZ FP-2: untagged CAL PDZ binding inhibitors, primary screen, biochemical, fluorescence polarization, HTS; Golgi-associated PDZ and coiled-coil motif-containing protein (Homo sapiens), Q9HD26; purified CAL PDZ, TMR-peptide fluorescence polarization, 1 h; inhibition, % at 24.9 µM; 300,000 compounds, 0.92% hits; AID 602252, 2012;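 active means mean inhibition of at least 30% with at least half of replicates also reaching 30%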
ARNT-TACC3 inh: disruptors of ARNT/TACC3 protein interaction, primary screen, biochemical, AlphaScreen, single concentration; AlphaScreen His-ARNT PAS-B/GST-TACC3 binding, luminescence; TACC3 fragment carries E629A point mutation; AID 623870, 2012; Transforming acidic coiled-coil-containing protein 3 (Homo sapiens), Q9Y6A5; inhibition, % at 9.99 µM; 390,000 compounds, 0.66% hits;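 active means mean inhibition of replicates at least 50% and at least half of replicates each reaching 50%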
CaV13 ICDI inh: Primary screen for inhibitors of IQ motif and Ca2+-dependent inactivation inhibitor domain binding in CACNA1D, Förster resonance energy transfer in living cells, …; HEK cells, CFP/YFP FRET ICDI-IQ, plate reader, 10 min; percent FRET-ratio fall versus neutral wells; inhibition, % at 12.3 µM; 340,000 compounds, 0.098% hits; AID 743397;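 active means mean replicate inhibition of at least 30% and at least 1% of replicates passing that level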
Numbers stand for hits; . = inactive; / = not tested or not shown.

SMILES | CAL PDZ FP-1 | CAL PDZ FP-2 | ARNT-TACC3 inh | CaV13 ICDI inh
COc1cc(-c2ccccc2)nc2ccccc12 | . | / | . | .
COC(CNS(=O)(=O)c1cc2c3c(c1)CCN3C(=O)CC2)OC | . | 48.1 | . | .
CCNc1ccc(N=Nc2c(C)n(C)n(-c3ccccc3)c2=O)cc1 | . | . | / | .
Cc1c(C(=O)NCc2cccc(C(F)(F)F)c2)sc(=O)n1Cc1ccc(C(=O)N(C)C)cc1 | / | / | / | 47
O=C(Cc1ccccn1)NCC[C@H]1CC[C@H](NC(=O)CN2CCOCC2)[C@H](CO)O1 | / | / | . | /
C[C@H](CO)N1C[C@H](C)[C@H](CN(C)C(=O)Nc2ccc(C(F)(F)F)cc2)Oc2c(NC(=O)Nc3ccc(C(F)(F)F)cc3)cccc2C1=O | / | / | . | /
O=C(N/N=C/c1cccnc1)c1cccc(F)c1 | / | 51.6 | . | .
C[C@H](NC(=O)C[C@H]1CC[C@H]2[C@@H](COC[C@@H](O)CN2C(=O)Nc2cccc(F)c2)O1)c1ccccc1 | / | / | . | /
CCc1ccc(CNCCNCC(C)O)cc1 (stereo not drawn) | . | / | . | .
COc1ccc(NC(=O)NNC(=O)COc2ccc(Cl)cc2C)cc1OC | . | . | . | .
COc1ccc(CCNC(=O)CCn2c(=O)c3cccn3c3ccc(F)cc32)c(OC)c1OC | . | 118 | . | .
Cc1noc(C)c1NC(=O)N(C)C[C@@H]1Oc2ccc(N(C)C)cc2CC(=O)N([C@H](C)CO)C[C@H]1C | / | / | . | /
CSc1cccc(NC(=S)Nc2ccc(F)cc2)c1 | . | . | . | .
CCOC(=O)C1(CCOc2ccccc2)CCN(Cc2nccn2CC)CC1 | . | 32.5 | . | .
c1ccc(CNCCN2CCNCC2)nc1 | . | . | 66 | .
Cc1noc(C)c1C(=O)OCC(=O)NCCc1ccccc1 | . | 84.1 | . | .
CC1(c2ccccc2)NC(=O)N(CC(=O)NNC(=O)c2ccccc2)C1=O (stereo not drawn) | . | . | / | /
COc1ccc(NS(=O)(=O)c2ccc(O)c(C(=O)OCC(=O)N3CCCCC3)c2)cc1 | . | 39.2 | / | .
C[C@H](CO)N1C[C@H](C)[C@H](CN(C)C(=O)Nc2ccnc(N3CCOCC3)c2)OCc2ccccc2-c2ccccc2C1=O | / | / | 12 | /
Nc1ccccc1N=Nc1ccccc1N | . | . | . | .
CC(C)C#Cc1ccc2c(c1)O[C@@H](CN(C)Cc1cncnc1)[C@@H](C)CN([C@H](C)CO)S2(=O)=O | / | / | . | /
C[C@@H]1CCCCO[C@H](CN(C)S(=O)(=O)c2cccs2)[C@@H](C)CN([C@H](C)CO)C(=O)c2cc(NS(=O)(=O)c3ccccc3)ccc2O1 | / | / | . | /
Cc1[nH]c2ccccc2c1C(c1ccccn1)N1CCCC1 (stereo not drawn) | . | . | . | .
COc1ccc(C(=O)COC(=O)c2cccnc2SC)cc1 | . | . | . | .
COc1ccc(CC(NC(C)=O)C(=O)NC2CCN(C(=O)c3ccc([N+](=O)[O-])cc3)CC2)cc1OC (stereo not drawn) | . | 77 | . | .
SMILES | CAL PDZ FP-1 | CAL PDZ FP-2 | ARNT-TACC3 inh | CaV13 ICDI inh
Nc1cc(=O)[nH]c(SCC(=O)N2N=C(c3ccc4ccccc4c3)CC2c2ccccc2)n1 (stereo not drawn) | . | 32.5 | . | .
N#C[C@H]1[C@@H](c2ccccc2)[C@H](CO)N1C(=O)c1cc(Cl)cc(Cl)c1 | / | / | . | /
CN(c1ccccc1)S(=O)(=O)c1cccc(C(=O)N2CCCCCC2)c1 | . | 38.8 | . | .
O=S(=O)(c1ccc(Cl)cc1)N1CCN(Cc2ccc(O)c3ncccc23)CC1 | . | . | . | .
Cc1nn(CC(=O)NCCc2ccccc2)c(=O)c2cccn12 | . | 46 | . | .
O=C(Nc1nnc2n1CCS2)c1ccc(Br)o1 | . | . | 46 | .
CC(=O)N(C)C[C@H]1Oc2cc(-c3cccc(F)c3)ccc2S(=O)(=O)N([C@H](C)CO)C[C@H]1C | / | / | . | /
COc1ccc(C=Nc2cccnc2N)cc1 | / | . | 28.4 | /
COc1cccc(CSc2nnc(-c3ccncc3)n2C)c1 | . | 40 | . | .
C[C@H](CO)N1C[C@H](C)[C@H](CN(C)S(C)(=O)=O)Oc2ccc(NC(=O)Cc3cn(C)c4ccccc34)cc2CC1=O | / | / | . | /
C[C@H](CO)N1C[C@H](C)[C@@H](CN(C)CC2CCCC2)Oc2ncc(-c3ccc(C#N)cc3)cc2C1=O | / | / | . | /
O=C(NCCCn1ccnc1)Nc1ccc(Cl)c(Cl)c1 | . | . | 65 | .
CN1/C(=C\C(=S)NC(=O)c2ccccc2Cl)C(C)(C)c2ccccc21 | . | . | . | .
Cc1ccccc1NC(=O)Cc1ccccc1 | . | 69.6 | . | .
Nc1ccc(-c2c3ccc(=O)cc-3oc3cc(O)ccc23)cc1C(=O)O | . | 41.0 | / | .
CN(C)CCCNC1CS(=O)(=O)CC1O (stereo not drawn) | . | . | . | .
O=C(C[C@H]1CC[C@@H]2[C@H](COC[C@H](O)CN2CCc2ccccc2)O1)N1CCC(Cc2ccccc2)CC1 | / | / | . | /
CC1(C)CC2CC(C)(CN2C(=O)COC(=O)c2cc(Cl)cc(Cl)c2N)C1 (stereo not drawn) | . | . | 14 | .
c1ccc(CSC2=NNC(c3ccccn3)S2)cc1 (stereo not drawn) | . | . | . | .
CCOc1ccc(N2CC(C(=O)Nc3cccc(S(=O)(=O)N4CCCC4)c3)CC2=O)cc1 (stereo not drawn) | . | . | . | .
O=C(Nc1nc2ccccc2s1)c1cc(-c2ccccc2)nn1-c1ccccc1 | . | . | . | .
O=C(CSC1=NNC(c2ccccn2)S1)Nc1ccc(C(F)(F)F)cc1 (stereo not drawn) | . | . | 76.1 | .
O=C1CC(c2ccc3c(c2)OCCO3)Oc2ccc([N+](=O)[O-])cc21 (stereo not drawn) | . | 79.2 | . | .
CC(C)NC(=O)N[C@@H]1C=C[C@H](CC(=O)O)O[C@@H]1CO | / | / | . | /
C[C@@H]1CN([C@H](C)CO)C(=O)c2cc(C3=CCCC3)cnc2O[C@@H]1CN(C)C(=O)c1ccncc1 | / | / | . | /
CC(O)CNCCNCc1cccs1 (stereo not drawn) | . | 46.9 | . | .
C[C@@H]1CN([C@H](C)CO)C(=O)Cc2cc(NS(=O)(=O)c3ccc(Cl)cc3)ccc2O[C@H]1CN(C)C(=O)Nc1cccc2ccccc12 | / | / | . | /
C[C@H](CO)N1C[C@H](C)[C@@H](CN(C)Cc2ccncc2)OCCCC[C@H](C)Oc2ccc(NC(=O)CCC(F)(F)F)cc2C1=O | / | / | . | /

From PubChem
